In PubChem BioAssay:
Activity calls are given as the source filed them.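 The calls were made as follows, unless noted: active = fluorescence slope higher than the sample average by over 3 SD (cut at about -0.22 in these data, passing the limit was not always enough); inactive = the rest.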

Experiments:
[1] = inhibitors of TNFa-induced NFkB p65 translocation, primary screen, imaging, HUVEC, MLSMR starter and 10KST1 sets (AID 438;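 active = inhibition above 20% together with a positive visual image hit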;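 also: compound added about 3h40 before a 20 min TNFalpha stimulation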;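 as to inhibition: signal is the nuclear over cytoplasmic p65 intensity ratio per well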); conditions: HUVEC TNFa-induced p65 nuclear translocation; cell count: measured here: nuclei count (cytotoxicity indicator), at 2.08 µM; inhibition: at 2 µM, stronger effect = higher value, 0% TNFa-plus-vehicle, 100% no-TNFa wells
[2] = endothelial E-selectin expression blockers – imaging, HUVEC, immunofluorescence, MLSMR starter and 10KST1 sets, primary screen (AID 487;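 active = visually confirmed hit in the image check and inhibition above 20%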;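 as to inhibition: signal is fraction of cell area covered by stained E-selectin grains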;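 as to nuclei count: 100% = median nuclei count of all wells on the same plate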); conditions: HUVEC TNFalpha-induced E-selectin immunofluorescence imaging, at 2 µM; inhibition: stronger effect = higher value; nuclei count: measured here: cell number, toxicity
[3] = Primary imaging screen for DUSP6 inhibitors that restore phospho-Erk in transfected HeLa cells, chemical complementation (AID 609;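 active = compounds giving at least 50% inhibition in the cell-based MKP-3 phosphatase rescue imaging test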;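 as to inhibition: phospho-Erk level distribution per well compared with pooled transfected vehicle control wells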); conditions: HeLa MKP-3 transfected, phospho-Erk imaging KS statistic, at 10 µM, cells stimulated with TPA for 15 min
[4] = target: Dual specificity protein phosphatase 6 (Homo sapiens) (UniProt Q16828); test: as above; conditions: HeLa MKP-3 transfected, phospho-Erk imaging KS statistic; at 10 µM; stronger effect = higher value; cells stimulated with TPA for 15 min
[5] = target: Voltage-gated potassium channel subunit beta-2 (Rattus norvegicus) (UniProt P62483); test: inhibitors of rat Kvbeta2 reductase activity – biochemical, NADPH fluorescence, primary screen (AID 622); conditions: recombinant KvBeta, 4-cyanobenzaldehyde reduction, at 10 µM, stronger effect = higher value;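 also: slope of raw intensity against log time taken from 70 to 1610 s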
[6] = target: Voltage-gated potassium channel subunit beta-2 (Rattus norvegicus) (UniProt P62483); test: enhancers of rat Kvbeta2 NADPH turnover – biochemical, NADPH fluorescence, primary screen (AID 623;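 active = NADPH fluorescence slope more negative than the mean of all samples by about 3 SD, 99.7% confidence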;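 also: fluorescence intensity change per second fitted from 20 to 320 s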); conditions: Recombinant KvBeta, NADPH fluorescence decrease slope, 10 min; at 10 µM; stronger effect = lower value
[7] = target: Alpha-2C adrenergic receptor (Homo sapiens) (UniProt P18825); test: compounds altering alpha2C-coupled GIRK flux – cell-based, HEK293 alpha2C/GIRK1/2, thallium flux, primary screen (AID 624;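 active = fluorescence slope after compound addition differing from the mean of all screened samples at 99.7% confidence, in either direction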;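 also: slope of fluorescence ratio to pre-addition baseline per second over 15 to 24 s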); conditions: thallium flux BTC fluorescence, at 10 µM, actives lie on both sides
[8] = inhibitors of larval lipid processing in zebrafish, primary screen, whole organism, PED6 fluorescence, gall bladder and intestine (AID 686;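 active = a full or partial loss of lipid-probe fluorescence in the fish gall bladder, intestine or both, judged by eye; inactive = no fluorescence loss, or compound toxic to the fish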;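 also: larvae 5 to 7 days old with five fish per well; signal comes from phospholipase A2 cleavage of quenched PED6 carried via bile; overnight exposure to compound and PED6 before scoring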); conditions: Zebrafish larvae PED6 lipid processing, fluorescence scoring; screened at 20 µM (by protocol)
Summary of the method: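 System: live zebrafish larvae aged 5-7 days, whole organism; measure: graded gall bladder and intestinal fluorescence inhibition per well; incubation: overnight exposure; reagent: ingested quenched lipid PED6 at 100 nM; signal: By-eye fluorescence microscopy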

[9] = loss of swimming-algae plug formation – whole organism, Chlamydomonas reinhardtii, WT vs cilia-less mutant, absorbance, 96-well, primary screen (AID 463189;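 active = inhibition at or above 50% relative to wild type and mutant plate controls; inactive = inhibition below 50%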;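 also: 0% = wild type cc124 cells in DMSO and 100% = ciliumless bld1 mutant cells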); conditions: Chlamydomonas reinhardtii gravitaxis, OD600 absorbance, 2 days; at 10 µM; stronger effect = higher value
[10] = measured here: cell density z-score
[11] = measured here: nuclear c-Myc green intensity z-score
[12] = measured here: nuclear pErk red intensity z-score, stronger effect = higher value

Sequence of Alpha-2C adrenergic receptor (Homo sapiens) (P18825 whole entry, looked up): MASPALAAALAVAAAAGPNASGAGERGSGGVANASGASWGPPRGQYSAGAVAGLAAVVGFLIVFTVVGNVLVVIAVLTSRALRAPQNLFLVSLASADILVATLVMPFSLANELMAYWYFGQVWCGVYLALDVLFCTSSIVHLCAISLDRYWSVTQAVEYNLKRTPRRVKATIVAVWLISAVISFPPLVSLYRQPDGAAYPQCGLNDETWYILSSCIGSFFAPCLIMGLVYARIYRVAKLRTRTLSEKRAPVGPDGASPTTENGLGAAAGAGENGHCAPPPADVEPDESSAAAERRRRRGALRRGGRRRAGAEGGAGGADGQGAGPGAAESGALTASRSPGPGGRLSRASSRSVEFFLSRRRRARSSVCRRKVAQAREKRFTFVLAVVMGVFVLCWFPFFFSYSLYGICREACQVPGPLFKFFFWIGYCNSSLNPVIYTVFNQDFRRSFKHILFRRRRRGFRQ
Sequence of Dual specificity protein phosphatase 6 (Homo sapiens) (Q16828 whole entry, looked up): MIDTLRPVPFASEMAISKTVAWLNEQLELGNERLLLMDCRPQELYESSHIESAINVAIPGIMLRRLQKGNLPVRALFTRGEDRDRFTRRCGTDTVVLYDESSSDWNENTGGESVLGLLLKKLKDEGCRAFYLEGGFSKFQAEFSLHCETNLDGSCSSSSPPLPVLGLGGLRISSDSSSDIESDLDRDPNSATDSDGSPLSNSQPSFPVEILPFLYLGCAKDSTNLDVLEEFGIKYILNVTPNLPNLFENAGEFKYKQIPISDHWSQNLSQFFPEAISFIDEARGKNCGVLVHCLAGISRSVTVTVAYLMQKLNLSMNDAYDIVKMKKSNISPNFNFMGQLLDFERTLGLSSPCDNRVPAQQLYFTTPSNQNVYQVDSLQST
Sequence of Voltage-gated potassium channel subunit beta-2 (Rattus norvegicus) (P62483 whole entry, looked up): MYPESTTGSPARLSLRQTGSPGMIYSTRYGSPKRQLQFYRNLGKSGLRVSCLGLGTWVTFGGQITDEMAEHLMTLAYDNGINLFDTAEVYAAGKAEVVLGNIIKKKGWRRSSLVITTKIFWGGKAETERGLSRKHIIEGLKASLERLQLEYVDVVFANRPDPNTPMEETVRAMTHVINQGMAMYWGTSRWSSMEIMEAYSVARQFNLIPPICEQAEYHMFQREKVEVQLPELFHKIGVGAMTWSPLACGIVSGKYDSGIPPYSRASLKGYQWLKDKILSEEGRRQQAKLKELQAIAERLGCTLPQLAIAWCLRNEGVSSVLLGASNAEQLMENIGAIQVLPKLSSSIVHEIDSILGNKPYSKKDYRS

SMILES | cell count [1] | inhibition [1] | inhibition [2] | nuclei count [2] [%] | z-score [3, 10] | z-score [3, 11] | z-score [3, 12] | inhibition [4] | fluorescence slope [5] | NADPH fluorescence slope [6] | slope [7] | outcome [8] | inhibition [9]
CCOC(=O)c1ccc(N2CC(O)=C(c3nc4ccccc4c(=O)[nH]3)C2=N)cc1 | 623 | -11.3% (inactive) | 45.3% (inactive) | 186 | -1.54 | 0.558 | 1.53 | -13.3% (inactive) | -0.208 (inactive) | -1.8e-05 (inactive) | 0.00503 (inactive) | inactive | 2.42% (inactive)
COc1ccc(OC)c(C2NC(=O)c3sc(=S)n(-c4ccccc4)c3N2)c1 (centres undefined) | 612 | -8.4% (inactive) | -60.3% (inactive) | 159 | -1 | 0.762 | 1.43 | -6.86% (inactive) | -0.369 (inactive) | -6.5e-05 (inactive) | 0.00525 (inactive) | inactive | -6.25% (inactive)
CCOC(=O)C(C#N)C(Cc1ccccc1)c1ccco1 (centres undefined) | 590 | -3% (inactive) | -70.2% (inactive) | 166 | 1.19 | -0.726 | -0.042 | 2.46% (inactive) | -0.488 (inactive) | -0.000162 (inactive) | 0.00534 (inactive) | inactive | 6.44% (inactive)
CCOC(=O)c1[nH]c2ccc(OC)cc2c1NC(=O)CCN1CCN(Cc2ccccc2)CC1 | 541 | -11.2% (inactive) | -92.4% (inactive) | 165 | 1.87 | 1.32 | -0.24 | 1.12% (inactive) | -0.173 (inactive) | -2.9e-05 (inactive) | 0.00459 (inactive) | inactive | 16.3% (inactive)
CC(C)(C)c1ccc(C(=O)C=[N+]=[N-])cc1 | 519 | -4.7% (inactive) | -112% (inactive) | 60.8 | -1.12 | -0.668 | -0.2 | 3.97% (inactive) | -0.524 (inactive) | -6.4e-05 (inactive) | 0.00701 (inactive) | inactive | 2.22% (inactive)
CCOc1cccc(-c2nnc3sc(C4CCCCC4)nn23)c1 | 683 | 1.1% (inactive) | 16.2% (inactive) | 160 | 1.83 | -1.11 | -1.63 | 15.5% (inactive) | -0.446 (inactive) | -0.000139 (inactive) | 0.00527 (inactive) | inactive; toxic | 36.1% (inactive)
COc1ccc(/C(O)=C2\C(=O)C(=O)N(CCN3CCOCC3)C2c2ccccc2OC)cc1 (centres undefined) | 562 | -10.5% (inactive) | -38.1% (inactive) | 164 | 1.03 | -1.74 | 0.476 | -7.86% (inactive) | -0.486 (inactive) | -2.2e-05 (inactive) | 0.00695 (inactive) | inactive | -2.72% (inactive)
Cc1ccc(OCc2nnc(NC(=O)c3ccco3)s2)c(C)c1 | 438 | -7.3% (inactive) | 15.6% (inactive) | 106 | -0.686 | -0.603 | 0.0542 | -1.12% (inactive) | -0.308 (inactive) | -1.3e-05 (inactive) | 0.00608 (inactive) | inactive | -4.85% (inactive)
CCOc1cccc(-c2nnc3sc(COc4ccccc4)nn23)c1 | 537 | -7.5% (inactive) | 40.9% (inactive) | 91.9 | 1.73 | -0.94 | -0.568 | -4.27% (inactive) | -0.433 (inactive) | -9.6e-05 (inactive) | 0.00533 (inactive) | inactive | 17.6% (inactive)
Cc1nc2oc(C(=O)c3ccc(Br)cc3)c(N)c2c2c1COC(C)(C)C2 | 643 | -7.3% (inactive) | -142% (inactive) | 119 | 0.13 | -0.803 | -0.664 | 24.7% (inactive) | -0.532 (inactive) | -5.4e-05 (inactive) | 0.00462 (inactive) | inactive | 39.3% (inactive)
Cc1ccc(CC2CC(=O)N(c3ccc4c(c3)OCCO4)C2=O)cc1 (centres undefined) | 482 | -11% (inactive) | -17.8% (inactive) | 129 | 1.49 | -1.24 | 0.443 | 15.1% (inactive) | -0.513 (inactive) | -0.000111 (inactive) | 0.00446 (inactive) | inactive | 25.7% (inactive)
CCN(CC)CCCn1c(C)cc2c(c1=O)C(c1ccc(OC)c(OC)c1OC)C(C#N)=C(N)O2 (centres undefined) | 439 | 13.1% (inactive) | -23% (inactive) | 134 | -1.55 | -0.016 | 0.949 | 2.46% (inactive) | -0.389 (inactive) | -3.6e-05 (inactive) | 0.0068 (inactive) | inactive | -3.45% (inactive)
CCOC(=O)CCc1c(C)c(C#N)c2nc3ccccc3n2c1-n1ccnc1C | 583 | -0.8% (inactive) | -125% (inactive) | 138 | -0.341 | 0.0322 | -0.112 | 7.93% (inactive) | -0.457 (inactive) | -3.9e-05 (inactive) | 0.00607 (inactive) | inactive | 21.4% (inactive)
